≈ marks a conversion by molar mass, not a printed value.
Legend:
Staphylococcus aureus [1] = assay: Antibacterial activity against Staphylococcus aureus harboring FtsZ G196A mutant by broth microdilution method; assay type: functional
Method in brief: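 S. aureus ATCC 29213 derivative with G196A substitution in FtsZ; MIC by broth microdilution following CLSI guidelines; reported in µg/mL.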

Staphylococcus aureus [2] = assay: Antibacterial activity against Staphylococcus aureus ATCC 29213 by broth microdilution method; assay type: functional
Method in brief: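 Broth microdilution MIC per CLSI guidelines against S. aureus ATCC 29213; MIC in µg/mL.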

[3] = target: T1, Cell division protein FtsZ (Staphylococcus aureus) (UniProt P0A031); assay: Inhibition of Staphylococcus aureus ATCC 29213 FtsZ-mediated cell division phenotype
T1 sequence (whole entry): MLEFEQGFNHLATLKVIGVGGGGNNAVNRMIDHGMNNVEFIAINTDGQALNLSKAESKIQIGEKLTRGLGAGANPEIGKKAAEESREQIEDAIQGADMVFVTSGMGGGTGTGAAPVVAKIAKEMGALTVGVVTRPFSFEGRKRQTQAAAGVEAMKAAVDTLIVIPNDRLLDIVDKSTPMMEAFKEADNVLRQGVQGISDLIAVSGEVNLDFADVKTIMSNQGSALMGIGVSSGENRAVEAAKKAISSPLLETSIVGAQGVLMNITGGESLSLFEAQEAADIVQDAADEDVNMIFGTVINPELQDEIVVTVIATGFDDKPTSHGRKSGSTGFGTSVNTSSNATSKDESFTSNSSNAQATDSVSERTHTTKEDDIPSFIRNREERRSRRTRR
Method in brief: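 S. aureus ATCC 29213 cell division inhibition assay run alongside MIC testing; value is the lowest concentration at which an inhibition of cell division phenotype was seen (µg/mL).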

SMILES	MIC (Staphylococcus aureus [1])	MIC (Staphylococcus aureus [2])	MIC [3]
NC(=O)c1c(F)ccc(OCc2nc(-c3ccc(OC(F)(F)F)cc3)c(Cl)o2)c1F	8 µg/mL (≈ 17.8 µM)	0.12 µg/mL (≈ 0.267 µM)	0.12 µg/mL (≈ 0.267 µM)
COc1oc(COc2ccc(F)c(C(N)=O)c2F)nc1-c1ccc(Cl)cc1		0.5 µg/mL (≈ 1.27 µM)	0.5 µg/mL (≈ 1.27 µM)
N#Cc1oc(COc2ccc(F)c(C(N)=O)c2F)nc1-c1ccc(C(F)(F)F)cc1	> 64 µg/mL	2 µg/mL (≈ 4.72 µM)	4 µg/mL (≈ 9.45 µM)
NC(=O)c1c(F)ccc(OCc2nc(-c3ccc(Cl)cc3)c(N)o2)c1F	> 64 µg/mL	> 64 µg/mL	> 64 µg/mL
COc1ccc(-c2nc(COc3ccc(F)c(C(N)=O)c3F)oc2-c2ccccc2)cc1	> 64 µg/mL	0.12 µg/mL (≈ 0.275 µM)	0.12 µg/mL (≈ 0.275 µM)
NC(=O)c1c(F)ccc(OCc2nc(-c3ccc(OC(F)(F)F)cc3)c(C(F)(F)F)o2)c1F	> 64 µg/mL	0.5 µg/mL (≈ 1.04 µM)	0.5 µg/mL (≈ 1.04 µM)
NC(=O)c1c(F)ccc(O[C@@H](CO)c2nc(-c3ccc(C(F)(F)F)cc3)c(Br)o2)c1F	64 µg/mL (≈ 126 µM)	16 µg/mL (≈ 31.5 µM)	16 µg/mL (≈ 31.5 µM)
CCC(Oc1ccc(F)c(C(N)=O)c1F)c1nc(-c2ccc(Cl)cc2)c(Br)o1 (racemic)		2 µg/mL (≈ 4.24 µM)	1 µg/mL (≈ 2.12 µM)
Cc1nnc(CC(Oc2ccc(F)c(C(N)=O)c2F)c2nc(-c3ccc(C(F)(F)F)cc3)c(Br)o2)o1 (racemic)		8 µg/mL (≈ 14 µM)	16 µg/mL (≈ 27.9 µM)
NC(=O)c1c(F)ccc(OCc2nc(-c3ccc(Cl)cc3)co2)c1F	> 64 µg/mL	4 µg/mL (≈ 11 µM)	4 µg/mL (≈ 11 µM)
NC(=O)c1c(F)ccc(OCc2nc(-c3ccc(Cl)cc3)c(CCCO)o2)c1F	> 64 µg/mL	2 µg/mL (≈ 4.73 µM)	2 µg/mL (≈ 4.73 µM)
NC(=O)c1c(F)ccc(OCc2nc3cc(Cl)cnc3s2)c1F	> 64 µg/mL	1 µg/mL (≈ 2.81 µM)	0.5 µg/mL (≈ 1.41 µM)
NC(=O)c1c(F)ccc(OCc2nc(-c3ccc(OC(F)(F)F)cc3)c(Br)o2)c1F	2 µg/mL (≈ 4.06 µM)	0.06 µg/mL (≈ 0.122 µM)	0.03 µg/mL (≈ 0.0608 µM)
Cc1oc(COc2ccc(F)c(C(N)=O)c2F)nc1-c1ccc(Cl)cc1	> 64 µg/mL	0.5 µg/mL (≈ 1.32 µM)	0.5 µg/mL (≈ 1.32 µM)
COc1ccc(-c2nc(COc3ccc(F)c(C(N)=O)c3F)oc2C2CC2)cc1	> 64 µg/mL	0.12 µg/mL (≈ 0.3 µM)	0.12 µg/mL (≈ 0.3 µM)
COc1ccc(-c2nc(COc3ccc(F)c(C(N)=O)c3F)oc2-c2cncs2)cc1		2 µg/mL (≈ 4.51 µM)	2 µg/mL (≈ 4.51 µM)
NC(=O)c1c(F)ccc(O[C@H](CO)c2nc(-c3ccc(C(F)(F)F)cc3)c(Br)o2)c1F	4 µg/mL (≈ 7.89 µM)	0.12 µg/mL (≈ 0.237 µM)	0.25 µg/mL (≈ 0.493 µM)
NC(=O)c1c(F)ccc(OC(CO)c2nc(-c3ccc(Cl)cc3)c(Br)o2)c1F (racemic)		0.25 µg/mL (≈ 0.528 µM)	0.25 µg/mL (≈ 0.528 µM)
NC(=O)c1c(F)ccc(OCc2nc(-c3ccc(Cl)cc3)c(Br)o2)c1F	2 µg/mL (≈ 4.51 µM)	0.06 µg/mL (≈ 0.135 µM)	0.03 µg/mL (≈ 0.0676 µM)
COc1ccc(-c2coc(COc3ccc(F)c(C(N)=O)c3F)n2)cc1	> 64 µg/mL	2 µg/mL (≈ 5.55 µM)	2 µg/mL (≈ 5.55 µM)
NC(=O)c1c(F)ccc(OCc2nc(-c3ccc(Cl)cc3)c([N+](=O)[O-])o2)c1F	> 64 µg/mL	> 64 µg/mL	> 64 µg/mL
NC(=O)c1c(F)ccc(OCc2nc(-c3ccc(OC(F)(F)F)cc3)c(I)o2)c1F	> 64 µg/mL	0.06 µg/mL (≈ 0.111 µM)	0.06 µg/mL (≈ 0.111 µM)
CC(C)(Oc1ccc(F)c(C(N)=O)c1F)c1nc(-c2ccc(Cl)cc2)c(Br)o1		> 64 µg/mL	
CCOc1oc(COc2ccc(F)c(C(N)=O)c2F)nc1-c1ccc(Cl)cc1	> 64 µg/mL	0.06 µg/mL (≈ 0.147 µM)	0.03 µg/mL (≈ 0.0734 µM)
NC(=O)c1c(F)ccc(OC(c2cccnc2)c2nc(-c3ccc(Cl)cc3)c(Br)o2)c1F (racemic)		4 µg/mL (≈ 7.68 µM)	4 µg/mL (≈ 7.68 µM)
NC(=O)c1c(F)ccc(OC(CCO)c2nc(-c3ccc(C(F)(F)F)cc3)c(Br)o2)c1F (racemic)		0.5 µg/mL (≈ 0.959 µM)	0.5 µg/mL (≈ 0.959 µM)
NC(=O)c1c(F)ccc(OCc2nc(-c3ccccc3)co2)c1F	> 64 µg/mL	16 µg/mL (≈ 48.4 µM)	16 µg/mL (≈ 48.4 µM)
CN(C)CCC(Oc1ccc(F)c(C(N)=O)c1F)c1nc(-c2ccc(C(F)(F)F)cc2)c(Br)o1 (racemic)		8 µg/mL (≈ 14.6 µM)	16 µg/mL (≈ 29.2 µM)
